Source: ChEMBL document CHEMBL2346608, “New annelated thieno[2,3-e][1,2,3]triazolo[1,5-a]pyrimidines, with potent anticancer activity, designed through VLAK protocol” (2013)

Tests used:
Format in all cases: functional
SK-OV-3 = test: Antiproliferative activity against human SKOV3 cells after 48 hrs by sulforhodamine B assay; settings: SK-OV-3, 48 h
Procedure, shortened: (§1)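 Cells grown in RPMI 1640 with 5% FBS and 2 mM L-glutamine, plated at 5000–40,000 cells/well and preincubated 24 h at 37 °C, 5% CO2. Five drug concentrations (10-fold or ½-log dilutions from DMSO stocks) applied for 48 h. TCA-fixed (final 10% adherent, 16% suspension), SRB-stained, A515 read. Growth versus time-zero and control wells gave GI50, TGI, LC50.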

NCI/ADR-RES = test: Antiproliferative activity against human NCI/ADR-RES cells after 48 hrs by sulforhodamine B assay; procedure, shortened: as §1
NCI-H522 = test: Antiproliferative activity against human NCI-H522 cells after 48 hrs by sulforhodamine B assay; settings: NCI-H522, 48 h; procedure, shortened: as §1
NCI-H460 = test: Antiproliferative activity against human NCI-H460 cells after 48 hrs by sulforhodamine B assay; settings: NCI-H460, 48 h; procedure, shortened: as §1
NCI-H322M = test: Antiproliferative activity against human NCI-H322M cells after 48 hrs by sulforhodamine B assay; procedure, shortened: as §1
NCI-H23 = test: Antiproliferative activity against human NCI-H23 cells after 48 hrs by sulforhodamine B assay; settings: NCI-H23, 48 h; procedure, shortened: as §1
HOP-92 = test: Antiproliferative activity against human HOP92 cells after 48 hrs by sulforhodamine B assay; settings: HOP-92, 48 h; procedure, shortened: as §1
UACC-62 = test: Antiproliferative activity against human UACC62 cells after 48 hrs by sulforhodamine B assay; settings: UACC-62, 48 h
Procedure, shortened: (§2)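 Cells in RPMI 1640 with 5% FBS and 2 mM L-glutamine were seeded at 5000–40,000/well according to doubling time and preincubated 24 h at 37 °C in 5% CO2. Time-zero plates were TCA-fixed when drug was added. Five 10-fold or ½-log dilutions from DMSO stocks were added for 48 h. After SRB staining, A515 was read and GI50 derived from [(Ti−Tz)/(C−Tz)]×100 = 50.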

UACC-257 = test: Antiproliferative activity against human UACC257 cells after 48 hrs by sulforhodamine B assay; settings: UACC-257, 48 h; procedure, shortened: as §2
SK-MEL-5 = test: Antiproliferative activity against human SK-MEL-5 cells after 48 hrs by sulforhodamine B assay; settings: SK-MEL-5, 48 h; procedure, shortened: as §1
Malme-3M = test: Antiproliferative activity against human MALME-3M cells after 48 hrs by sulforhodamine B assay; procedure, shortened: as §1
RPMI-8226 = test: Antiproliferative activity against human RPMI8226 cells after 48 hrs by sulforhodamine B assay; settings: RPMI-8226, 48 h; procedure, shortened: as §1
K562 = test: Antiproliferative activity against human K562 cells after 48 hrs by sulforhodamine B assay; settings: K562, 48 h; procedure, shortened: as §1
MOLT-4 = test: Antiproliferative activity against human MOLT4 cells after 48 hrs by sulforhodamine B assay; settings: MOLT-4, 48 h; procedure, shortened: as §1
CCRF-CEM = test: Antiproliferative activity against human CCRF-CEM cells after 48 hrs by sulforhodamine B assay; procedure, shortened: as §1
SW-620 = test: Antiproliferative activity against human SW620 cells after 48 hrs by sulforhodamine B assay; settings: SW-620, 48 h; procedure, shortened: as §2
HCT-116 = test: Antiproliferative activity against human HCT116 cells after 48 hrs by sulforhodamine B assay; settings: HCT-116, 48 h; procedure, shortened: as §1
[1] = Antiproliferative activity against human HCC2998 cells after 48 hrs by sulforhodamine B assay; settings: HCC 2998, 48 h; procedure, shortened: as §1
COLO 205 = test: Antiproliferative activity against human COLO205 cells after 48 hrs by sulforhodamine B assay; settings: COLO 205, 48 h; procedure, shortened: as §1
SNB-75 = test: Antiproliferative activity against human SNB75 cells after 48 hrs by sulforhodamine B assay; settings: SNB-75, 48 h; procedure, shortened: as §2
SNB-19 = test: Antiproliferative activity against human SNB19 cells after 48 hrs by sulforhodamine B assay; settings: SNB-19, 48 h; procedure, shortened: as §1
SF-295 = test: Antiproliferative activity against human SF295 cells after 48 hrs by sulforhodamine B assay; settings: SF-295, 48 h; procedure, shortened: as §1
T47D = test: Antiproliferative activity against human T47D cells after 48 hrs by sulforhodamine B assay; procedure, shortened: as §2
MDA-MB-231 = test: Antiproliferative activity against human MDA-MB-231 cells after 48 hrs by sulforhodamine B assay; settings: MDA-MB-231, 48 h; procedure, shortened: as §1
UO-31 = test: Antiproliferative activity against human UO31 cells after 48 hrs by sulforhodamine B assay; settings: UO-31, 48 h; procedure, shortened: as §2
CAKI-1 = test: Antiproliferative activity against human CAKI-1 cells after 48 hrs by sulforhodamine B assay; settings: CAKI-1, 48 h; procedure, shortened: as §1
RXF 393 = test: Antiproliferative activity against human RXF393 cells after 48 hrs by sulforhodamine B assay; settings: RXF 393, 48 h; procedure, shortened: as §1
A498 = test: Antiproliferative activity against human A498 cells after 48 hrs by sulforhodamine B assay; settings: A498, 48 h; procedure, shortened: as §1
PC-3 = test: Antiproliferative activity against human PC3 cells after 48 hrs by sulforhodamine B assay; settings: PC-3, 48 h; procedure, shortened: as §1
[2] = read-out: pLC50 (the source's name) (converted)

O=C(CCCn1c(=O)c2sc3ncccc3c2n2nnc(-c3ccccc3)c12)NCCc1c[nH]cn1
GI50 (SK-OV-3): 14.5 µM
LC50 (SK-OV-3): 53.7 µM
TGI (SK-OV-3; read-out: pTGI (converted)): 27.5 µM
GI50 (NCI/ADR-RES): 33.9 µM
LC50 (NCI/ADR-RES): > 100 µM
TGI (NCI/ADR-RES; read-out: pTGI (converted)): > 100 µM
GI50 (NCI-H522): 2.95 µM
LC50 (NCI-H522): 60.3 µM
TGI (NCI-H522; read-out: pTGI (converted)): 22.9 µM
GI50 (NCI-H460): 3.63 µM
LC50 (NCI-H460): 42.7 µM
TGI (NCI-H460; read-out: pTGI (converted)): 13.2 µM
GI50 (NCI-H322M): 14.8 µM
LC50 (NCI-H322M): 89.1 µM
TGI (NCI-H322M; read-out: pTGI (converted)): 36.3 µM
GI50 (NCI-H23): 14.5 µM
LC50 (NCI-H23): 70.8 µM
TGI (NCI-H23; read-out: pTGI (converted)): 32.4 µM
GI50 (HOP-92): 17 µM
CC50 (HOP-92; [2]): 91.2 µM
TGI (HOP-92; read-out: pTGI (converted)): 39.8 µM
GI50 (UACC-62): 15.8 µM
LC50 (concentration killing 50% of cells) (UACC-62): 57.5 µM
TGI (UACC-62; read-out: pTGI (converted)): 30.2 µM
GI50 (UACC-257): 18.2 µM
LC50 (UACC-257): 69.2 µM
TGI (UACC-257; read-out: pTGI (converted)): 35.5 µM
GI50 (SK-MEL-5): 16.2 µM
LC50 (SK-MEL-5): > 100 µM
TGI (SK-MEL-5; read-out: pTGI (converted)): > 100 µM
GI50 (Malme-3M): 18.2 µM
LC50 (Malme-3M): 75.9 µM
TGI (Malme-3M; read-out: pTGI (converted)): 37.2 µM
GI50 (RPMI-8226): 5.13 µM
CC50 (RPMI-8226; [2]): > 100 µM
TGI (RPMI-8226; read-out: pTGI (converted)): 35.5 µM
GI50 (K562): 0.309 µM
LC50 (concentration killing 50% of cells) (K562): > 100 µM
TGI (K562; read-out: pTGI (converted)): 15.5 µM
GI50 (MOLT-4): 2.24 µM
LC50 (MOLT-4): > 100 µM
TGI (MOLT-4; read-out: pTGI (converted)): 24 µM
GI50 (CCRF-CEM): 0.224 µM
LC50 (CCRF-CEM): > 100 µM
TGI (CCRF-CEM; read-out: pTGI (converted)): 4.47 µM
GI50 (SW-620): 0.331 µM
LC50 (SW-620): 61.7 µM
TGI (SW-620; read-out: pTGI (converted)): 14.5 µM
GI50 (HCT-116): 0.38 µM
LC50 (HCT-116): 38.9 µM
TGI (HCT-116; read-out: pTGI (converted)): 10 µM
GI50 [1]: 2.04 µM
LC50 [1]: > 100 µM
TGI ([1]; read-out: pTGI (converted)): 30.2 µM
GI50 (COLO 205): 6.31 µM
LC50 (COLO 205): 58.9 µM
TGI (COLO 205; read-out: pTGI (converted)): 23.4 µM
GI50 (SNB-75): 15.1 µM
LC50 (concentration killing 50% of starting cells) (SNB-75): 55 µM
TGI (SNB-75; read-out: pTGI (converted)): 28.8 µM
GI50 (SNB-19): 10.7 µM
LC50 (SNB-19): > 100 µM
TGI (SNB-19; read-out: pTGI (converted)): 33.9 µM
GI50 (SF-295): 1.74 µM
LC50 (SF-295): 53.7 µM
TGI (SF-295; read-out: pTGI (converted)): 16.2 µM
GI50 (T47D): 1.86 µM
LC50 (T47D): 64.6 µM
TGI (T47D; read-out: pTGI (converted)): 21.4 µM
GI50 (MDA-MB-231): 17.8 µM
LC50 (MDA-MB-231): 67.6 µM
TGI (MDA-MB-231; read-out: pTGI (converted)): 34.7 µM
GI50 (UO-31): 11.7 µM
LC50 (UO-31): 60.3 µM
TGI (UO-31; read-out: pTGI (converted)): 26.9 µM
GI50 (CAKI-1): 2.88 µM
CC50 (CAKI-1; [2]): 72.4 µM
TGI (CAKI-1; read-out: pTGI (converted)): 14.5 µM
GI50 (RXF 393): 14.8 µM
LC50 (RXF 393): 77.6 µM
TGI (RXF 393; read-out: pTGI (converted)): 33.9 µM
GI50 (A498): 6.76 µM
LC50 (A498): 53.7 µM
TGI (A498; read-out: pTGI (converted)): 22.4 µM
GI50 (PC-3): 11 µM
LC50 (PC-3): > 100 µM
TGI (PC-3; read-out: pTGI (converted)): > 100 µM
